Assay results published in ChEMBL document CHEMBL4765303, “Synthesis and evaluation of butein derivatives for in vitro and in vivo inflammatory response suppression in lymphedema” (Eur J Med Chem, 2020).
Values after ≈ are worked out from the molar mass of the structure shown. Values belong to the compound of their own block, whether it stands above or below them. Active and inactive are the calls of the source. No cut-off for these calls is given here.

How the values were obtained:
[1] = Inhibition of LPS stimulated TNF alpha production in Balb/c mouse peritoneal macrophages measured by ELISA plate reader method; type: functional; settings: Macrophage
[2] = Inhibition of LPS stimulated TNF alpha production in Balb/c mouse peritoneal macrophages at 20 uM measured by ELISA plate reader method; type: functional; settings: Macrophage
In short: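 Thioglycollate-elicited peritoneal exudate cells from male Balb/c mice, adherent fraction after overnight plating at 37 °C. Cells stimulated with 100 ng/mL LPS for 24 h with compound at 20 µM. Supernatant TNF-α measured by ELISA. Mean ± SD, n = 3.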

[3] = Metabolic stability in human liver microsomes assessed as percentage of compound remaining after 30 mins; type: ADME, Microsome; settings: read-out: Stabilty
In short: (§1)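 Phase I stability in liver microsomes from mouse, rat and human. Percent of compound remaining measured 30 min after reaction. Buspirone included as a control metabolized in Phase I.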

[4] = Dissociation constant, pKa of compound; type: physicochemical
[5] = Metabolic stability in mouse liver microsomes assessed as percentage of compound remaining after 30 mins; type: ADME, Microsome; settings: read-out: Stabilty; in short: as §1
[6] = Metabolic stability in rat liver microsomes assessed as percentage of compound remaining after 30 mins; type: ADME, Microsome; settings: read-out: Stabilty; in short: as §1
[7] = Kinetic solubility of compound in water; type: physicochemical; settings: read-out: Kinetic_solubility
Mus musculus [8] = test: Antiinflammatory activity in orally dosed surgical-induced lymphedema ICR mouse model assessed as reduction in lymphedema volume administered for 7 days before surgery and measured 7 days after surgery relative to control; type: functional; settings: time 14 day
In short: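 Lymphedema induced in the right lower limb of anesthetized male ICR mice by removing the superficial inguinal, popliteal and deep inguinal lymph nodes and a femoral lymphatic vessel, with limited cautery. Oral dosing at 100 mg/kg/day started 7 days before surgery and continued every 2 days afterwards. Limb volume measured by caliper on day 7 by blinded observers and compared with vehicle.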

Mus musculus [9] = test: Antiinflammatory activity in orally dosed surgical-induced lymphedema ICR mouse model assessed as reduction in neutrophil infiltration administered for 7 days before surgery and measured 7 days after surgery; type: functional, organism-based; settings: time 14.0 day
In short: (§2)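 Surgical lymphedema model in male ICR mice with oral pretreatment starting 7 days before surgery. Right hind-limb tissue taken 15–25 mm distal on day 7 post-surgery and H&E-stained to assess dermal tissue and neutrophils. Groups: normal, vehicle, treated.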

Mus musculus [10] = test: Antiinflammatory activity in orally dosed surgical-induced lymphedema ICR mouse model assessed as reduction in Fabp4 mRNA expression administered 7 days before surgery and measured 7 days after surgery by RT-PCR analysis; type: functional, organism-based; settings: time 14.0 day
[11] = AUC (0 to infinity) in CD-1 mouse at 1 mg/kg, iv measured upto 1440 mins by LC/MS/MS analysis; type: ADME, organism-based; design: route intravenous, dose 1 mg/kg, time <=1440; settings: in vivo, 24 h
In short: (§3)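 Male CD-1 mice, 5 weeks old, dosed once, either by tail vein at 1 mg/kg or orally at 20 mg/kg or 100 mg/kg. Plasma levels give Cmax, Tmax and AUC. Values are mean ± SD from three mice. A prodrug is quantified through its main metabolite, the parent compound (LOQ <1 ng/mL).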

[12] = Oral bioavailability in CD-1 mouse at 20 mg/kg measured upto 1440 mins by LC/MS/MS analysis; type: ADME, organism-based; settings: in vivo, 24 h
In short: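 Male CD-1 mice (5 weeks) dosed orally at 20 mg/kg, with a 1 mg/kg tail-vein reference group. Bioavailability calculated as (AUCpo/AUCiv) × 100. Mean ± SD, three mice.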

[13] = Cmax in CD-1 mouse at 20 mg/kg, po measured upto 1440 mins by LC/MS/MS analysis; type: ADME, organism-based; design: route oral, dose 20 mg/kg, time <=1440; settings: in vivo; in short: as §3
[14] = Tmax in CD-1 mouse at 20 mg/kg, po measured upto 1440 mins by LC/MS/MS analysis; type: ADME, organism-based; settings: in vivo; in short: as §3
Mus musculus [15] = test: Antiinflammatory activity in orally dosed surgical-induced lymphedema ICR mouse model assessed as reduction in TNF-alpha mRNA expression administered 7 days before surgery and measured 7 days after surgery by RT-PCR analysis; type: functional, organism-based; settings: time 14.0 day
Mus musculus [16] = test: Antiinflammatory activity in orally dosed surgical-induced lymphedema ICR mouse model assessed as reduction in dermal layer lymphedema tissue administered for 7 days before surgery and measured 7 days after surgery; type: functional, organism-based; settings: time 14.0 day; in short: as §2
Mus musculus [17] = test: Antiinflammatory activity in orally dosed surgical-induced lymphedema ICR mouse model assessed as reduction in PPARgamma mRNA expression administered 7 days before surgery and measured 7 days after surgery by RT-PCR analysis; type: functional, organism-based; settings: time 14.0 day
[18] = Tmax in CD-1 mouse at 100 mg/kg, po measured upto 1440 mins by LC/MS/MS analysis; type: ADME, organism-based; settings: in vivo; in short: as §3
Mus musculus [19] = test: Antiinflammatory activity in orally dosed surgical-induced lymphedema ICR mouse model assessed as reduction in Fabp4 administered 7 days before surgery and measured 7 days after surgery by Western blot analysis; type: functional, organism-based; settings: time 14.0 day
[20] = Cmax in CD-1 mouse at 1 mg/kg, iv measured upto 1440 mins by LC/MS/MS analysis; type: ADME, organism-based; design: route intravenous, dose 1 mg/kg, time <=1440; settings: in vivo; in short: as §3
Mus musculus [21] = test: Antiinflammatory activity in orally dosed surgical-induced lymphedema ICR mouse model assessed as reduction in PPARgamma expression administered 7 days before surgery and measured 7 days after surgery by Western blot analysis; type: functional, organism-based; settings: time 14.0 day
[22] = Cmax in CD-1 mouse at 100 mg/kg, po measured upto 1440 mins by LC/MS/MS analysis; type: ADME, organism-based; design: route oral, dose 100 mg/kg, time <=1440; settings: in vivo; in short: as §3
[23] = AUC (0 to infinity) in CD-1 mouse at 100 mg/kg, po measured upto 1440 mins by LC/MS/MS analysis; type: ADME, organism-based; design: route oral, dose 100 mg/kg, time <=1440; settings: in vivo; in short: as §3
Mus musculus [24] = test: Antiinflammatory activity in orally dosed surgical-induced lymphedema ICR mouse model assessed as reduction in PPARgamma expression administered 7 days before surgery and measured 7 days after surgery by immunofluorescence analysis; type: functional, organism-based; settings: time 14.0 day
In short: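 Surgical lymphedema in male ICR mice with oral pretreatment. Limb tissue harvested on day 7 post-surgery. Sections immunostained with anti-mouse PPARγ, Alexa Fluor 488 secondary and DAPI, then examined by fluorescence microscopy.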

[25] = Tmax in CD-1 mouse at 1 mg/kg, iv measured upto 1440 mins by LC/MS/MS analysis; type: ADME, organism-based; settings: in vivo; in short: as §3
Mus musculus [26] = test: Antiinflammatory activity in orally dosed surgical-induced lymphedema ICR mouse model assessed as reduction in TNF-alpha expression administered 7 days before surgery and measured 7 days after surgery; settings: time 14.0 day
[27] = AUC (0 to infinity) in CD-1 mouse at 20 mg/kg, po measured upto 1440 mins by LC/MS/MS analysis; type: ADME, organism-based; design: route oral, dose 20 mg/kg, time <=1440; settings: in vivo, 24 h; in short: as §3

- IC50 [1]: 17.9 µM
SMILES: O=C(Oc1cc(O)ccc1C(=O)/C=C/c1ccc(O)c(O)c1)c1ccc(Cl)cc1

- IC50 [1]: 20.8 µM
SMILES: COc1ccc(C(=O)Oc2cc(O)ccc2C(=O)/C=C/c2ccc(O)c(O)c2)cc1

- IC50 [1]: 18.9 µM
SMILES: Cc1ccc(C(=O)Oc2cc(O)ccc2C(=O)/C=C/c2ccc(O)c(O)c2)cc1

- AUC [11]: 163 ng·h/mL
- remaining at 0.5 h [3]: 2%
- F [12]: 4%
- pKa [4]: 3.38
- Cmax [13]: 83 ng/mL
- Tmax [14]: 24 min
- remaining at 0.5 h [5]: 4%
- remaining at 0.5 h [6]: 7%
- Tmax [18]: 24 min
- solubility kinetic [7]: 136 µg/mL (≈ 361 µM)
- Cmax [20]: 110 ng/mL
- Cmax [22]: 1600 ng/mL
- AUC ([23]; mouse, 24 h): 1224 ng·h/mL
- Tmax [25]: 12 min
- IC50 [1]: 14.6 µM
- AUC [27]: 141 ng·h/mL
SMILES: O=C(Oc1cc(O)ccc1C(=O)/C=C/c1ccc(O)c(O)c1)c1ccccc1
- inhibition (Mus musculus [9]): Active
- inhibition (Mus musculus [10]): Active
- inhibition (Mus musculus [15]): Active
- inhibition (Mus musculus [16]): Active
- inhibition (Mus musculus [17]): Active
- inhibition (Mus musculus [19]): Active
- inhibition (Mus musculus [21]): Active
- inhibition (INH) (Mus musculus [8]): 70%
- inhibition at 20 µM [2]: 51%
- inhibition (Mus musculus [24]): Active
- inhibition (Mus musculus [26]): Active

Further lines, the compound ahead of its results:

SMILES: CC(C)Oc1cc(O)ccc1C(=O)/C=C/c1ccc(O)c(O)c1
- inhibition at 20 µM [2]: 64%

SMILES: O=C(/C=C/c1ccc(F)c(O)c1)c1ccc(O)cc1O
- inhibition at 20 µM [2]: 22%

SMILES: O=C(/C=C/c1ccc(O)c(O)c1)c1ccc(Cl)cc1
- remaining at 0.5 h [3]: 38%
- pKa [4]: 9.23
- remaining at 0.5 h [5]: 7.26%
- remaining at 0.5 h [6]: 21.1%
- solubility kinetic [7]: 28 µg/mL (≈ 102 µM)
- inhibition (INH) (Mus musculus [8]): 53%
- inhibition at 20 µM [2]: 62%
- IC50 [1]: 17.3 µM

SMILES: O=C(/C=C/c1ccc(O)c(O)c1)c1ccc(O)cc1F
- inhibition at 20 µM [2]: 32%

SMILES: Cc1ccc(C(=O)/C=C/c2ccc(O)c(O)c2)cc1
- inhibition at 20 µM [2]: 61%
- IC50 [1]: 18.6 µM

SMILES: O=C1CC2(CCCC2)CC(=O)N1CCCCN1CCN(c2ncccn2)CC1 [BUSPIRONE]
- remaining at 0.5 h [3]: 4.7%
- remaining at 0.5 h [5]: 0.0183%
- remaining at 0.5 h [6]: 0.0928%

SMILES: O=C(/C=C/c1ccc(O)c(O)c1)c1ccc(O)cc1O [BUTEIN]
- inhibition (Mus musculus [9]): Active
- inhibition (Mus musculus [10]): Active
- AUC [11]: 6.7 ng·h/mL
- remaining at 0.5 h [3]: 61.6%
- pKa [4]: 7.96
- Cmax [13]: 43 ng/mL
- Tmax [14]: 18 min
- remaining at 0.5 h [5]: 9.93%
- inhibition (Mus musculus [15]): Active
- remaining at 0.5 h [6]: 18.1%
- inhibition (Mus musculus [16]): Active
- inhibition (Mus musculus [17]): Active
- Tmax [18]: 18 min
- solubility kinetic [7]: 21 µg/mL (≈ 77.1 µM)
- inhibition (Mus musculus [19]): Active
- Cmax [20]: 41 ng/mL
- inhibition (Mus musculus [21]): Active
- Cmax [22]: 601 ng/mL
- inhibition (INH) (Mus musculus [8]): 52%
- AUC(0-inf) ([23]; CD-1, mouse): 251 ng·h/mL
- inhibition at 20 µM [2]: 20%
- inhibition (Mus musculus [24]): Active
- Tmax [25]: 6 min
- IC50 [1]: 43.3 µM
- inhibition (Mus musculus [26]): Active
- AUC [27]: 21 ng·h/mL

SMILES: Cc1cc(O)ccc1C(=O)/C=C/c1ccc(O)c(O)c1
- inhibition at 20 µM [2]: 41%
- IC50 [1]: 48.4 µM

SMILES: CC(=O)Oc1ccc(C(=O)/C=C/c2ccc(OC(C)=O)c(OC(C)=O)c2)c(OC(C)=O)c1
- inhibition at 20 µM [2]: 73%
- IC50 [1]: 12.8 µM
